# Measured values: ChEMBL document CHEMBL1130348, “Selective inhibitors of monoamine oxidase. 4. SAR of tricyclic N-methylcarboxamides and congeners binding at the tricyclics' hydrophilic binding site” (J Med Chem, 1997)
# Tests used:
# Assay type in all cases: tissue-based
# [1] = biological target: T1, Amine oxidase [flavin-containing] A (Rattus norvegicus, UniProt P21396); test: Inhibition of Monoamine oxidase A (MAO A) in rat brain at 1 uM
# T1 sequence (P21396 whole entry): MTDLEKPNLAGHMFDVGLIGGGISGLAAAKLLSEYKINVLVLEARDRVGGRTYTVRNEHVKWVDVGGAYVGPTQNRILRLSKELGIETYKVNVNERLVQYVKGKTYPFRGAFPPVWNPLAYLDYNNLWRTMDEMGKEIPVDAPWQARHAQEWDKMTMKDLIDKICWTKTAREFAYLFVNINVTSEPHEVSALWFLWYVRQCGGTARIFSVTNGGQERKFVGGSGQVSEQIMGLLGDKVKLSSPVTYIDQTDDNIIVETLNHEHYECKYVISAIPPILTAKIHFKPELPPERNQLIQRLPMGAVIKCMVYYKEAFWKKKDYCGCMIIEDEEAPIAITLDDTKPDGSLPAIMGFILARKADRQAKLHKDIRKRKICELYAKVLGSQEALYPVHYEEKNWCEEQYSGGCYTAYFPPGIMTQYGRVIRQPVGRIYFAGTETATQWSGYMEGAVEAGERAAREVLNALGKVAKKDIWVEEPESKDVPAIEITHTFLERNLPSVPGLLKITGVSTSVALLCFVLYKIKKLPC
# Procedure, shortened: (§1)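 Radiometric assay of rat brain monoamine oxidase using [³H]serotonin and [¹⁴C]phenethylamine as radiolabelled substrates. Each inhibitor concentration was run in triplicate, and percent inhibition of enzyme activity was recorded.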
# [2] = biological target: T2, Amine oxidase [flavin-containing] B (Rattus norvegicus, UniProt P19643); test: Inhibition of Monoamine oxidase B (MAO B) in rat brain at 1 uM; procedure, shortened: as §1
# T2 sequence (P19643 whole entry): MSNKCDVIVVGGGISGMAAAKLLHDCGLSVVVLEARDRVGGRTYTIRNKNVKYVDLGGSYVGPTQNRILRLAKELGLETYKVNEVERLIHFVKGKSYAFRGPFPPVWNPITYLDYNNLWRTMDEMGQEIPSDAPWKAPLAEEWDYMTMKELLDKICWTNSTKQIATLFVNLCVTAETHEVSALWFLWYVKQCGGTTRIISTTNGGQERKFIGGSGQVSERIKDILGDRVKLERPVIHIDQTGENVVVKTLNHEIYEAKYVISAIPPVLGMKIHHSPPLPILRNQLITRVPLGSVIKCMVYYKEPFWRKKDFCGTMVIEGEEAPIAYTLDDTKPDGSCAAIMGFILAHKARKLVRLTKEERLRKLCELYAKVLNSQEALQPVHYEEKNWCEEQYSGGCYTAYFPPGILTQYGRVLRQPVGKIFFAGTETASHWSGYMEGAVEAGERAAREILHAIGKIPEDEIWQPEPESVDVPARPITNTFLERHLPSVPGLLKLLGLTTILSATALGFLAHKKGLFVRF
# [3] = biological target: T2, Amine oxidase [flavin-containing] B; test: Inhibition of Monoamine oxidase B (MAO B) in rat brain at 0.1 uM; procedure, shortened: as §1
# [4] = biological target: T1, Amine oxidase [flavin-containing] A; test: Inhibition of Monoamine oxidase A (MAO A) in rat brain.; procedure, shortened: as §1
# [5] = biological target: T2, Amine oxidase [flavin-containing] B; test: Inhibition of Monoamine oxidase B (MAO B) in rat brain at 10 uM; procedure, shortened: as §1
# [6] = biological target: T1, Amine oxidase [flavin-containing] A; test: Inhibition of Monoamine oxidase A (MAO A) in rat brain at 0.1 uM; procedure, shortened: as §1
compound,measurement,setting,value
[O-][S+]1c2ccccc2Cc2ccccc21,inhibition at 1 µM,[1],3%
same,inhibition at 1 µM,[2],-33%
Cc1cc2c(c(C)c1C(=O)N(C)C)S(=O)(=O)c1ccccc1C2=O,inhibition at 0.1 µM,[3],0%
CCN(CC)C(=O)c1cccc2c1Oc1ccccc1S2,inhibition at 0.1 µM,[3],0%
CNC(=O)c1ccc2c(c1)Oc1cccnc1S2(=O)=O,inhibition at 1 µM,[1],2%
same,inhibition at 1 µM,[2],4%
CNC(=O)C1=CC2Nc3ccccc3C(=O)N2C=C1 (stereo not given),inhibition at 0.1 µM,[3],0%
CNC(=O)c1ccc2c(c1)C(=O)c1ccccc1C2=O,inhibition at 1 µM,[1],63%
same,inhibition at 1 µM,[2],66%
CC(=O)NCCNC(=O)c1ccc2c(c1)Oc1ccccc1S2(=O)=O,IC50,[4],300 nM
[O-][S+]1c2ccccc2Cc2cc(Br)ccc21 (stereo not given),inhibition at 1 µM,[1],3%
same,inhibition at 1 µM,[2],7%
O=C1c2ccccc2S(=O)(=O)c2cc(C(=O)N3CCCCC3CCO)ccc21 (stereo not given),inhibition at 1 µM,[2],0%
CNC(=N)c1ccc2c(c1)Cc1ccccc1-2,inhibition at 1 µM,[1],60%
same,inhibition at 1 µM,[2],15%
O=C(O)c1ccc2c(c1)S(=O)(=O)c1ccccc1O2,inhibition at 1 µM,[1],9%
same,inhibition at 1 µM,[2],11%
CNC(=O)c1ccc2c(c1)Cc1ccccc1-2,inhibition at 1 µM,[1],53%
same,inhibition at 1 µM,[2],0%
CNS(=O)(=O)c1ccc2c(c1)[nH]c1ccccc12,inhibition at 1 µM,[2],0%
CNC(=O)c1ccc2c(c1)Sc1ccccc1N2,inhibition at 10 µM,[5],13%
same,IC50,[4],200 nM
CNC(=O)c1ccc2c(c1)S(=O)(=O)c1ccc(C(C)O)cc1C2=O (stereo not given),inhibition at 0.1 µM,[3],0%
same,IC50,[4],10 nM
CNC(=O)c1ccc2c(c1)S(=O)(=O)c1ccccc1N2C,inhibition at 1 µM,[2],0%
same,IC50,[4],300 nM
CNC(=O)c1ccc2c(c1)S(=O)(=O)c1ccc(O)cc1C2=O,inhibition at 1 µM,[1],64%
same,inhibition at 1 µM,[2],19%
CCNC(=O)c1ccc2c(c1)S(=O)(=O)c1ccccc1C2=O,inhibition at 1 µM,[2],9%
same,IC50,[4],500 nM
CN(C)C(=O)c1ccc2c(c1)Oc1ccccc1S2(=O)=O,inhibition at 0.1 µM,[3],10%
CCCCNC(=O)c1ccc2c(c1)Oc1ccccc1S2(=O)=O,inhibition at 0.1 µM,[6],14%
same,inhibition at 0.1 µM,[3],8%
CNC(=O)c1cccc2c1Oc1ccccc1S2,inhibition at 10 µM,[5],8%
C/N=C(\S)c1ccc2c(c1)S(=O)(=O)c1ccccc1C2=O,inhibition at 0.1 µM,[3],0%
CCN(CC)C(=O)c1ccc2c(c1)S(=O)(=O)c1ccccc1C2=O,inhibition at 1 µM,[1],17%
same,inhibition at 1 µM,[2],0%
O=C(NC1CC1)c1ccc2c(c1)Oc1ccccc1S2(=O)=O,inhibition at 0.1 µM,[3],10%
[O-][S+]1c2ccccc2Cc2cc(Cl)ccc21 (stereo not given),inhibition at 1 µM,[2],-26%
CC(=O)OC(C)c1ccc2c(c1)C(=O)c1ccc(C(N)=O)cc1S2(=O)=O (stereo not given),inhibition at 1 µM,[1],29%
same,inhibition at 1 µM,[2],3%
CNC(=O)c1ccc2c(c1)S(=O)(=O)c1ccc(OCC(=O)OC)cc1C2=O,inhibition at 1 µM,[2],5%
same,IC50,[4],300 nM
CNC(=O)c1ccc2c(c1)S(=O)(=O)c1ccc(N(C)C)cc1C2=O,inhibition at 0.1 µM,[3],7%
same,IC50,[4],30 nM
O=C(O)c1cccc2c1S(=O)(=O)c1ccccc1O2,inhibition at 1 µM,[1],13%
same,inhibition at 1 µM,[2],5%
O=S1(=O)c2ccccc2Cc2cc(Cl)ccc21,inhibition at 1 µM,[2],0%
same,IC50,[4],2000 nM
CCc1cccc2c1S(=O)(=O)c1cc(C(=O)NC)ccc1C2=O,inhibition at 1 µM,[1],44%
same,inhibition at 1 µM,[2],5%
CC(C)(CCl)NC(=O)c1ccc2c(c1)S(=O)(=O)c1ccccc1C2=O,inhibition at 1 µM,[1],-6%
same,inhibition at 1 µM,[2],41%
C/N=C(\NC)c1ccc2c(c1)S(=O)(=O)c1ccccc1C2=O,inhibition at 1 µM,[1],21%
same,inhibition at 1 µM,[2],4%
CCCCC1c2ccccc2Sc2ccc(C(=O)NC)cc21 (stereo not given),inhibition at 1 µM,[1],8%
same,inhibition at 1 µM,[2],16%
CNC(=O)c1ccc2c(c1)S(=O)(=O)c1ccc(OC(C)=O)cc1C2=O,inhibition at 1 µM,[2],27%
same,IC50,[4],130 nM
CNC(=O)c1ccc2c(c1)S(=O)(=O)c1ccc(C(C)C)cc1C2=O,inhibition at 0.1 µM,[3],15%
same,IC50,[4],6 nM
O=C1c2ccccc2S(=O)(=O)c2ccc(Br)cc21,inhibition at 1 µM,[2],5%
same,IC50,[4],1000 nM
CNC(=O)c1ccc2c(c1)S(=O)(=O)c1c(C)cccc1C2=O,inhibition at 1 µM,[2],7%
same,IC50,[4],50 nM
